The values below come from PMC3760280 (Structure (London, England : 1993), 2013).

Read-outs that look alike come from different tables or passages of the source. Square brackets hold non-standard residues; d marks the D form. Peptide text beside a SMILES is read from it. * marks the point of attachment. FITC = O=C1OC2(c3ccc(O)cc3Oc3cc(O)ccc32)c2ccc(NC(=S)*)cc21; pT = C[C@@H](OP(=O)(O)O)[C@H](N)C(=O)O; pS = N[C@@H](COP(=O)(O)O)C(=O)O

The target in one experiment is GST-TopBP1 BRCT5 (Homo sapiens, UniProt Q92547). The experiment in a line: Fluorescence polarization. In kind it is binding. The procedure, abridged: (§1)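 Human TopBP1 GST fusions of BRCT4/5 (549–746) or BRCT5 (641–746), wild type or point mutants, were expressed in E. coli BL21-Gold and glutathione-affinity purified. Plates sat 15 min at room temperature, then FP was read at ex 485/em 538 nm. Kd was curve-fitted and averaged over ≥3 independent titrations.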
(In fluorescence polarisation assays a small probe gives low polarisation when free and higher when bound to something large.)

Experiment [1] concerns the target GST-BRCT5 R681E/K682E (TopBP1) (Homo sapiens, UniProt Q92547, K682E/R681E). As to the kind of experiment: Fluorescence polarization. In kind it is binding. The procedure, abridged:
as §1

A further experiment has as its target GST-BRCT5 K704A (TopBP1) (Homo sapiens, UniProt Q92547, K704A). As to the kind of experiment: Fluorescence polarization. The format is binding. The procedure, abridged: as §1
Another experiment has as its target GST-TopBP1 BRCT4/5 (Homo sapiens, UniProt Q92547). The experiment in a line: Fluorescence polarization. The format is binding. The procedure, abridged: as §1
Experiment [2] addresses T1, FITC-labeled MDC1 consensus SDT di-phospho-peptide FITC-GFIDpSDpTDVEEE-NH2.
T1 chain: GFIDSDTDVEEE
As to the kind of experiment: fluorescence polarisation.

Experiment [3] deals with T2, FITC-labeled MDC1 SDT di-phospho-peptide with +2 Val to Asp, FITC-GFIDpSDpTDDEEE-NH2.
T2 chain: GFIDSDTDDEEE
The experiment in a line: fluorescence polarisation.

The target of experiment [4] is T3, FITC-labeled non-phosphorylated MDC1 consensus SDT peptide FITC-…-NH2.
T3 chain: GFIDSDTDVEEE
The experiment in a line: fluorescence polarisation.

For experiment [5], the target named is T4, FITC-labeled pSer MDC1 consensus SDT peptide FITC-GFIDpSDTDVEEE-NH2.
T4 chain: GFIDSDTDVEEE
The experiment in a line: fluorescence polarisation.

The target of experiment [6] is T5, FITC-labeled pThr MDC1 consensus SDT peptide FITC-GFIDSDpTDVEEE-NH2.
T5 chain: GFIDSDTDVEEE
The experiment in a line: fluorescence polarisation.

For experiment [7], the target named is T6, FITC-labeled MDC1 consensus SDT di-phospho-peptide FITC-GFIDpSDpTDVEEE-NH2.
T6 peptide: {FITC}-GFID[pS]D[pT]DVEEE-NH2
As to the kind of experiment: fluorescence polarisation.

Chain of GST-BRCT5 R681E/K682E (TopBP1) (Q92547 641-746 R681E/K682E): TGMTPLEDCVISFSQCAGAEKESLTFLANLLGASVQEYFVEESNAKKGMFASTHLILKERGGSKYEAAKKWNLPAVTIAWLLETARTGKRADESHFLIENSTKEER
Chain of GST-BRCT5 K704A (TopBP1) (Q92547 641-746 K704A): as the sequence (Q92547 641-746 R681E/K682E) above, with E41R, E42K, K64A counted along it

Regarding `CC[C@H](C)[C@H](NC(=O)[C@H](Cc1ccccc1)NC(=O)CNC(=S)Nc1ccc2c(c1)C(=O)OC21c2ccc(O)cc2Oc2cc(O)ccc21)C(=O)N[C@@H](CC(=O)O)C(=O)N[C@@H](CO)C(=O)N[C@@H](CC(=O)O)C(=O)N[C@H](C(=O)N[C@@H](CC(=O)O)C(=O)N[C@H](C(=O)N[C@@H](CCC(=O)O)C(=O)N[C@@H](CCC(=O)O)C(=O)N[C@@H](CCC(=O)O)C(N)=O)C(C)C)[C@@H](C)O` [FITC-GFIDSDTDVEEE-NH2] ({FITC}-GFIDSDTDVEEE-NH2), binding on GST-TopBP1 BRCT5 was put at a Kd of 310 ± 70 µM.
Consider `CC[C@H](C)[C@H](NC(=O)[C@H](Cc1ccccc1)NC(=O)CNC(=S)Nc1ccc2c(c1)C(=O)OC21c2ccc(O)cc2Oc2cc(O)ccc21)C(=O)N[C@@H](CC(=O)O)C(=O)N[C@@H](CO)C(=O)N[C@@H](CC(=O)O)C(=O)N[C@H](C(=O)N[C@@H](CC(=O)O)C(=O)N[C@H](C(=O)N[C@@H](CCC(=O)O)C(=O)N[C@@H](CCC(=O)O)C(=O)N[C@@H](CCC(=O)O)C(N)=O)C(C)C)[C@@H](C)OP(=O)(O)O` [FITC-GFIDSDpTDVEEE-NH2] ({FITC}-GFIDSD[pT]DVEEE-NH2), for which, on GST-TopBP1 BRCT5, the Kd (in general, the constant that tells how readily two partners part at equilibrium) was found to be 98 ± 9 µM.
In turn, `CC[C@H](C)[C@H](NC(=O)[C@H](Cc1ccccc1)NC(=O)CNC(=S)Nc1ccc2c(c1)C(=O)OC21c2ccc(O)cc2Oc2cc(O)ccc21)C(=O)N[C@@H](CC(=O)O)C(=O)N[C@@H](COP(=O)(O)O)C(=O)N[C@@H](CC(=O)O)C(=O)N[C@H](C(=O)N[C@@H](CC(=O)O)C(=O)N[C@H](C(=O)N[C@@H](CCC(=O)O)C(=O)N[C@@H](CCC(=O)O)C(=O)N[C@@H](CCC(=O)O)C(N)=O)C(C)C)[C@@H](C)O` [FITC-GFIDpSDTDVEEE-NH2] ({FITC}-GFID[pS]DTDVEEE-NH2) yielded a Kd at GST-TopBP1 BRCT5 of 105 ± 9 µM.
At GST-TopBP1 BRCT5, `CC[C@H](C)[C@H](NC(=O)[C@H](Cc1ccccc1)NC(=O)CNC(=S)Nc1ccc2c(c1)C(=O)OC21c2ccc(O)cc2Oc2cc(O)ccc21)C(=O)N[C@@H](CC(=O)O)C(=O)N[C@@H](COP(=O)(O)O)C(=O)N[C@@H](CC(=O)O)C(=O)N[C@H](C(=O)N[C@@H](CC(=O)O)C(=O)N[C@@H](CC(=O)O)C(=O)N[C@@H](CCC(=O)O)C(=O)N[C@@H](CCC(=O)O)C(=O)N[C@@H](CCC(=O)O)C(N)=O)[C@@H](C)OP(=O)(O)O` [FITC-GFIDpSDpTDDEEE-NH2] ({FITC}-GFID[pS]D[pT]DDEEE-NH2) returned a Kd of 24 ± 3 µM.
In the case of `CC[C@H](C)[C@H](NC(=O)[C@H](Cc1ccccc1)NC(=O)CNC(=S)Nc1ccc2c(c1)C(=O)OC21c2ccc(O)cc2Oc2cc(O)ccc21)C(=O)N[C@@H](CC(=O)O)C(=O)N[C@@H](COP(=O)(O)O)C(=O)N[C@@H](CC(=O)O)C(=O)N[C@H](C(=O)N[C@@H](CC(=O)O)C(=O)N[C@H](C(=O)N[C@@H](CCC(=O)O)C(=O)N[C@@H](CCC(=O)O)C(=O)N[C@@H](CCC(=O)O)C(N)=O)C(C)C)[C@@H](C)OP(=O)(O)O` [FITC-GFIDpSDpTDVEEE-NH2] ({FITC}-GFID[pS]D[pT]DVEEE-NH2), the Kd in experiment [1] was 280 ± 60 µM; on GST-BRCT5 K704A (TopBP1) it was 210 ± 50 µM; on GST-TopBP1 BRCT5 it was 28 ± 4 µM; on GST-TopBP1 BRCT4/5 it was 27 ± 4 µM.

B1: GST-TopBP1 BRCT5 (641-746), Q92547 641-746 (domain or fragment)
chain: TGMTPLEDCVISFSQCAGAEKESLTFLANLLGASVQEYFVRKSNAKKGMFASTHLILKERGGSKYEAAKKWNLPAVTIAWLLETARTGKRADESHFLIENSTKEER
modifications: not checked
As to B1, the Kd in experiment [2] turned out to be 28 µM; in experiment [3] it was 24 µM; in [4], 310 µM; in experiment [5] it was 105 µM; in experiment [6], 98 µM.

B2: GST-TopBP1 BRCT4/5 (549-746) (domain or fragment)
chain: EEGLFSQKSFLVLGFSNENESNIANIIKENAGKIMSLLSRTVADYAVVPLLGCEVEATVGEVVTNTWLVTCIDYQTLFDPKSNPLFTPVPVMTGMTPLEDCVISFSQCAGAEKESLTFLANLLGASVQEYFVRKSNAKKGMFASTHLILKERGGSKYEAAKKWNLPAVTIAWLLETARTGKRADESHFLIENSTKEER
B2 had a dissociation constant Kd in experiment [7] of 27 ± 4 µM.
